# Screens (PubChem)
# An excerpt weighted towards active compounds, which were near 2.9% of everything screened.
# PfM18AAP inh – PfM18AAP inhibitors, malaria aminopeptidase, primary screen, biochemical, QFRET, recombinant enzyme | inhibition, % at 7.35 µM | M18 aspartyl aminopeptidase (Plasmodium falciparum 3D7) | 290,000 tested, 1.2% active | H-Glu-NHMec fluorogenic cleavage;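 active means inhibition above the campaign mean inhibition over all tested compounds plus 3 SD, cut at about 28% in these data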
# ZTA DNA inh – ZTA (EBV) inhibition in EBNA-1 counter-screen; P03206; AID 2234; inhibition, % at 11 µM; 320,000 tested, 0.15% active; ZTA-DNA binding, fluorescence polarization; in the data active means inhibition above about 33%
# PfGluPho inh – PfG6PD enzyme inhibitors, primary screen, biochemical, fluorescence intensity, uHTS | inhibition, % at 20 µM | PfGluPho enzyme, NADPH resazurin-diaphorase fluorescence | glucose-6-phosphate dehydrogenase-6-phosphogluconolactonase (Plasmodium falciparum 3D7) | 350,000 tested, 0.78% active;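 active means inhibition reaching at least a set limit at 20 µM in the primary screen, cut at about 59% in these data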
# Apaf1 inhib – inhibitors of human Apaf-1 apoptosome, primary screen, biochemical, DEVD-Rh110 fluorescence, uHTS | 330,000 tested, 0.71% active | inhibition, % at 20 µM | reconstituted apoptosome caspase-3 activity | Apoptotic protease-activating factor 1 (Homo sapiens), O14727; active means inhibition of at least 40% at 20 µM
#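 Medium: Hepes buffer, pH 7.5 / System: biochemical Apaf-1 apoptosome reconstitution / Measured by: Rh110 fluorescence, excitation 480 nm, emission 540 nm / Times: compound with Apaf-1, dATP, procaspase-3 30 min, then 50 min reaction, room temperature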
# UBC13 polyUb – UBC13 polyubiquitin chain formation inhibitors, primary screen, biochemical, TR-FRET, uHTS. 330,000 tested, 0.47% active. inhibition, % at 20 µM. Ubiquitin-conjugating enzyme E2 N (Homo sapiens), P61088; in the data active means inhibition above about 45%, passing the limit was not always enough
# EBNA-1 inhibitor – EBNA-1 DNA-binding inhibitors, primary screen, biochemical, fluorescence polarization. 300,000 tested, 0.34% active. inhibition, % at 14.8 µM. AID 1950, 2009; in the data active means inhibition above about 28%
# Apaf-1 inh conf – Apaf-1 inhibitors, single-dose retest, confirmation, biochemical, fluorescence, DEVD-Rh110, 20 µM. shares compounds with Apaf1 inhib. reconstituted apoptosome, caspase-3 DEVD-Rh110 fluorescence. inhibition, % at 20 µM. 1,800 tested, 25% active. AID 504614, 2011;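 active means mean inhibition of at least 40% at 20 µM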
# Rh110 interf inh – Rh110 fluorescence interference by putative Apaf-1 inhibitors, confirmation, artefact control for Apaf-1 inhibitor project, biochemical, 20 µM; shares compounds with Apaf1 inhib; quenched caspase reaction; activation (fluorescence interference), % at 20 µM; 1,800 tested, under 10 active; AID 504615, 2011;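 active means signal rise of 40% or more at 20 µM, treated as a fluorescence artifact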
# Fluor interf inh – fluorescence interference of Apaf-1 inhibitor hits, dose response, artefact control for Apaf-1 inhibitor project | shares compounds with Apaf1 inhib | IC50, µM | 460 tested, under 10 active | AID 588538, 2011 | fluorescence interference counterscreen, Apaf-1 assay format; call rule not given here
# A number is an active result; n = inactive; x = not tested or not shown.
SMILES,PfM18AAP inh,ZTA DNA inh,PfGluPho inh,Apaf1 inhib,UBC13 polyUb,EBNA-1 inhibitor,Apaf-1 inh conf,Rh110 interf inh,others
Cc1cccc(NC(=O)NNC(=O)c2cc3ccccc3cc2O)c1C,n,n,n,n,n,n,x,x,
Cn1cnc([N+](=O)[O-])c1Sc1nc(N)nc2c1ncn2C1CC(O)C(CO)O1 (stereo unspecified),x,x,n,x,x,x,x,x,
COc1ccc(NC(=O)c2cc(-c3ccncc3)nc3ccc(Br)cc23)cc1OC,n,n,n,45,n,n,n,n,
O=[N+]([O-])c1ccc(-c2ccc(/C=N/O)o2)cc1,n,n,n,n,n,n,x,x,
O=C(Oc1ccc(C(=S)N2CCOCC2)cc1Br)c1ccccc1F,n,n,n,n,n,n,x,x,
CC(=O)C1=C(C)OC2(O)c3ccccc3C(=O)C12O (stereo unspecified),n,n,n,93,n,n,90,n,Fluor interf inh=n
CC(=O)c1cccc(NC(=O)N2CCC(NC(=O)C34CC5CC(CC(C5)C3)C4)CC2)c1,n,n,n,n,n,n,x,x,
COC(=O)c1cccc(C23CC4(C2)[C@H](CN(CC2CCCCC2)[C@@H]4c2ccccc2)C3c2ccccc2)c1 (stereo partly specified),x,n,n,40,n,n,n,n,
O=C(CCn1c2c(c3ccccc31)CCCC2)NNC(=O)c1ccc([N+](=O)[O-])cc1,n,n,n,81,n,n,85,n,Fluor interf inh=n
O=C1CC(N2CCOCC2)=NN1c1ccc([N+](=O)[O-])cc1,n,n,n,94,n,n,n,n,
COc1ccc(-n2nc(C(=O)NCC(=O)NC3CCCC(C)C3C)c3ccccc3c2=O)c(OC)c1 (stereo unspecified),n,n,n,55,n,n,62,n,Fluor interf inh=n
COc1ccc(CCNC(=O)CO/N=C/c2cc3c(cc2Br)OCO3)cc1OC,n,n,n,n,n,n,x,x,
CCN(c1ccccc1)S(=O)(=O)c1cccc(C(=O)NCCN2CCOCC2)c1,x,n,n,44,n,x,n,n,
Cc1ccc(NC2=C(N3CCOCC3)C(=O)c3ccccc3C2=O)cc1,n,n,n,59,n,n,81,n,Fluor interf inh=n
C[C@@H]1CC[C@H]2C(=O)N3[C@@H](CC[C@@H](C)[C@@H]3c3ccc(Br)cc3)C(=O)N2[C@H]1c1ccc(Br)cc1,n,n,n,n,n,n,x,x,
O=C(Nc1ccncc1)c1cc(-c2cccc(Br)c2)nc2ccccc12,x,n,n,47,n,n,n,n,
COc1ccc(N)c2c1OCCC2=O,n,n,n,87,n,n,n,n,
COc1ccc(C(=S)N2CCN(c3cccc(Cl)c3)CC2)c(OC)c1,n,n,n,n,n,n,x,x,
O=C(Nc1cccc(C(=O)Nc2cccc(Br)c2)c1)c1ccccc1,n,n,n,n,n,n,x,x,
COC(CNC(=O)c1ccc2c3c(onc13)-c1ccccc1C2=O)OC,n,n,n,73,n,n,57,n,Fluor interf inh=n
Cc1ccc2[nH]c3nc(SCCN4CCOCC4)nnc3c2c1,n,n,n,n,n,n,x,x,
COc1ccc(NC(=O)c2cnc(SCC(=O)NCCc3ccccc3)n(C)c2=O)cc1,x,n,n,n,n,n,x,x,
NC(C(=O)O)C(c1ccccc1)C(F)F (stereo unspecified),n,n,n,n,n,n,x,x,
C/C(CCN1CCc2nc(-c3ccccc3)c(-c3ccccc3)cc2C1)=N\O[C@H](C)c1cn([C@H](CO)Cc2ccccc2)nn1,n,n,x,n,n,n,x,x,
Cc1cc(=O)n(CCCc2ccccc2)[nH]1,x,n,n,n,n,n,x,x,
SMILES,PfM18AAP inh,ZTA DNA inh,PfGluPho inh,Apaf1 inhib,UBC13 polyUb,EBNA-1 inhibitor,Apaf-1 inh conf,Rh110 interf inh,others
CCN1C(N(C)CCc2cccs2)=N[C@@H](c2ccccc2)C(C(=O)OC)=C1C,n,n,n,n,n,n,x,x,
COc1ccc(C2=NO[C@@H]3[C@@H]4C[C@@H]([C@H]5C(=O)N(C)C(=O)[C@@H]45)[C@H]23)cc1,n,n,n,n,n,n,x,x,
Cc1ccc(NCc2nc(SCC(=O)Nc3ccccc3)n[nH]2)cc1,n,n,n,n,n,n,x,x,
CC(C)Cn1c(N)c(C(=O)COC(=O)C2CCCCC2)c(=O)n(C)c1=O,n,n,n,43,n,n,n,n,
C=Cn1cc[n+](CC(=O)c2ccc(OC)cc2)c1,n,n,n,n,n,n,x,x,
COC(=O)C1CCN(C(=O)Nc2ccccc2)CC1,n,n,n,n,n,n,x,x,
O=C(NCC(=O)N1CCN(Cc2ccccc2)CC1)c1ccc(Br)cc1,n,n,n,n,n,n,x,x,
Cc1[nH][nH]c(=O)c1C(c1ccc(-c2cccc(Cl)c2)o1)c1c(C)[nH][nH]c1=O,n,n,n,87,n,n,41,n,Fluor interf inh=n
C[C@@H]1[C@H]2[C@@H]3CC[C@@H](C3)[C@H]2CN[C@H]1c1cn(Cc2ccccc2)c2ccccc12,x,x,n,62,x,x,n,n,
COc1ccc2c(c1OC)C(=O)OC2,n,n,n,n,n,n,x,x,
COc1cc(NC(=O)c2ccc(OCc3c(C)noc3C)c(OC)c2)cc(OC)c1,x,x,n,n,n,x,x,x,
O=C(NNC(=O)c1cccnc1)NC1CCCCC1,n,n,n,n,n,n,x,x,
CC(=O)Nc1ccc2c(COC(=O)[C@@H](NS(=O)(=O)c3ccc(C)cc3)C(C)C)cc(=O)oc2c1,x,x,n,n,n,x,x,x,
CCCC(=Nc1ccc(N)cc1)C1=C(O)C(C(=O)OC)C(C)(C)CC1=O (stereo unspecified),n,n,n,67,n,n,n,n,
O=C(CCn1c2c(c3ccccc31)CCCC2)NNC(=O)c1ccc(Cl)c([N+](=O)[O-])c1,n,n,n,89,n,n,87,n,Fluor interf inh=n
CCCc1cc(=O)oc2cc(C)cc(OCC(=O)NCCCN3CCCC3=O)c12,n,n,n,n,n,n,x,x,
Cc1ccc(S(=O)(=O)N2CCCC(C(=O)NC3CC3)C2)cc1 (stereo unspecified),n,n,n,n,n,n,x,x,
CCOC(=O)C1CCN(c2cc3c(cc2NC(=O)c2ccccc2OCC)n(C)c(=O)n3C)CC1,n,n,n,40,n,n,n,n,
CC(C)OP(=O)(OC(C)C)C(Nc1ccccn1)c1ccc(F)cc1 (stereo unspecified),n,n,n,55,n,n,n,n,
COc1ccc(OCc2cc(C(=O)NC3CCOCC3)no2)c2ccccc12,n,n,n,41,n,n,n,n,
